Data from paper PMC3169777 (European Journal of Clinical Pharmacology, 2011).
Where two headings read alike, the source gives them in different places.

Experiments:
[1] = format: in vivo; details: male, human, plasma, plasma macitentan
In short: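 Single fasted doses of 0.2–600 mg were given, 6 active subjects per group. EDTA plasma was spun 10 min at 1,500 g, 4°C, and stored at −20°C. Sampling ran to 48 h, or 144 h for the 300 and 600 mg groups. Parent and metabolite were quantified by validated LC-MS/MS (linear 1–2,000 ng/ml, LOQ 1.0 ng/ml). Cmax, tmax, AUC and t1/2 were derived non-compartmentally.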

[2] = test system: healthy male subjects; assay: Safety and tolerability; format: in vivo, human; details: for Abdominal pain: number of subjects reporting adverse event / Back pain: number of subjects reporting adverse event / Flushing: number of subjects reporting adverse event / Headache: number of subjects reporting adverse event / Hepatic function abnormal: number of subjects reporting adverse event / Leukocytosis: number of subjects reporting adverse event / Nasopharyngitis: number of subjects reporting adverse event / Nausea: number of subjects reporting adverse event / Neck pain: number of subjects reporting adverse event / Rhinitis: number of subjects reporting adverse event / Vomiting: number of subjects reporting adverse event: n = 6
In short: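 Double-blind, randomised, placebo-controlled single-ascending-dose design in healthy males: new group of 8 per level (6 active, 2 placebo), doses 0.2–600 mg, fasted. Next dose given only after safety review. Confinement from about 12 h predose to 48 h postdose. Adverse events, vital signs, 12-lead ECG, clinical laboratory and physical examination recorded. Descriptive analysis with placebo subjects pooled.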

[3] = test system: total bile salts; assay: Serum total bile salts; format: in vivo, human
In short: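 Venous blood was drawn predose and at 1, 2, 3 and 4 h in fasted subjects, with no later draws because of a meal. Tubes without anticoagulant stood 30 min at room temperature, were spun 10 min at 1,500 g, 4°C, and serum was kept at −20°C. An enzymatic assay was used (detection limit 1 μmol/l). AUC0–4h was derived non-compartmentally and compared with placebo by ANOVA (P < 0.05).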

[4] = Metabolic profiling of plasma and urine; format: in vivo, human; details: pooled urine of two subjects, 600-mg dose group
[5] = Simulation of multiple-dose profiles using the single-dose data; set-up: species or system human; details: once-a-day regimen, data not shown
[6] = rats; cited from earlier work
[7] = test system: bile salts; details: rats, ref Actelion Pharmaceuticals, data on file, cited from earlier work
[8] = test system: human hepatic transporters; details: preclinical models, cited from earlier work
[9] = test system: ETA and ETB receptors; details: cited from earlier work
[10] = test system: ETA receptors; details: isolated rat aortic and tracheal preparations; cited from earlier work
[11] = test system: ETB receptors; details: isolated rat aortic and tracheal preparations; cited from earlier work
[12] = test system: patients with treatment-resistant hypertension; details: cited from earlier work

CCCNS(=O)(=O)Nc1ncnc(OCCOc2ncc(Br)cn2)c1-c1ccc(Br)cc1 [macitentan, N-[5-(4-Bromophenyl)-6-(2-(5-bromopyrimidin-2-yloxy)ethoxy)pyrimidin-4-yl]-N′-propylsulfamide]
half-life ([1]; 600 mg, apparent terminal half-life, two higher dose groups (300 and 600 mg)): ~16 h
Tmax ([1]; tmax in most subjects, individual values): 4 to 12 h
increased alanine aminotransferase, times the upper limit of normal ([2]; one subject, 600 mg macitentan, 7 days after drug administration): ≤ 2 times the upper limit of normal
Abdominal pain: number of subjects reporting adverse event ([2]; single dose 0.2 mg macitentan): 0
Back pain: number of subjects reporting adverse event ([2]; single dose 0.2 mg macitentan): 0
Flushing: number of subjects reporting adverse event ([2]; single dose 0.2 mg macitentan): 0
Headache: number of subjects reporting adverse event ([2]; single dose 0.2 mg macitentan): 0
Hepatic function abnormal: number of subjects reporting adverse event ([2]; single dose 0.2 mg macitentan): 0
Leukocytosis: number of subjects reporting adverse event ([2]; single dose 0.2 mg macitentan): 0
Nasopharyngitis: number of subjects reporting adverse event ([2]; single dose 0.2 mg macitentan): 0
Nausea: number of subjects reporting adverse event ([2]; single dose 0.2 mg macitentan): 0
Neck pain: number of subjects reporting adverse event ([2]; single dose 0.2 mg macitentan): 0
Rhinitis: number of subjects reporting adverse event ([2]; single dose 0.2 mg macitentan): 0
Vomiting: number of subjects reporting adverse event ([2]; single dose 0.2 mg macitentan): 0
Abdominal pain: number of subjects reporting adverse event ([2]; single dose 1 mg macitentan): 0
Back pain: number of subjects reporting adverse event ([2]; single dose 1 mg macitentan): 0
Flushing: number of subjects reporting adverse event ([2]; single dose 1 mg macitentan): 0
Headache: number of subjects reporting adverse event ([2]; single dose 1 mg macitentan): 0
Hepatic function abnormal: number of subjects reporting adverse event ([2]; single dose 1 mg macitentan): 0
Leukocytosis: number of subjects reporting adverse event ([2]; single dose 1 mg macitentan): 0
Nasopharyngitis: number of subjects reporting adverse event ([2]; single dose 1 mg macitentan): 0
Nausea: number of subjects reporting adverse event ([2]; single dose 1 mg macitentan): 0
Neck pain: number of subjects reporting adverse event ([2]; single dose 1 mg macitentan): 0
Rhinitis: number of subjects reporting adverse event ([2]; single dose 1 mg macitentan): 0
Vomiting: number of subjects reporting adverse event ([2]; single dose 1 mg macitentan): 0
Abdominal pain: number of subjects reporting adverse event ([2]; single dose 5 mg macitentan): 0
Back pain: number of subjects reporting adverse event ([2]; single dose 5 mg macitentan): 0
Flushing: number of subjects reporting adverse event ([2]; single dose 5 mg macitentan): 0
Headache: number of subjects reporting adverse event ([2]; single dose 5 mg macitentan): 0
Hepatic function abnormal: number of subjects reporting adverse event ([2]; single dose 5 mg macitentan): 0
Leukocytosis: number of subjects reporting adverse event ([2]; single dose 5 mg macitentan): 0
Nasopharyngitis: number of subjects reporting adverse event ([2]; single dose 5 mg macitentan): 0
Nausea: number of subjects reporting adverse event ([2]; single dose 5 mg macitentan): 0
Neck pain: number of subjects reporting adverse event ([2]; single dose 5 mg macitentan): 0
Rhinitis: number of subjects reporting adverse event ([2]; single dose 5 mg macitentan): 0
Vomiting: number of subjects reporting adverse event ([2]; single dose 5 mg macitentan): 0
Abdominal pain: number of subjects reporting adverse event ([2]; single dose 25 mg macitentan): 0
Back pain: number of subjects reporting adverse event ([2]; single dose 25 mg macitentan): 0
Flushing: number of subjects reporting adverse event ([2]; single dose 25 mg macitentan): 0
Headache: number of subjects reporting adverse event ([2]; single dose 25 mg macitentan): 2
Hepatic function abnormal: number of subjects reporting adverse event ([2]; single dose 25 mg macitentan): 0
Leukocytosis: number of subjects reporting adverse event ([2]; single dose 25 mg macitentan): 0
Nasopharyngitis: number of subjects reporting adverse event ([2]; single dose 25 mg macitentan): 1
Nausea: number of subjects reporting adverse event ([2]; single dose 25 mg macitentan): 0
Neck pain: number of subjects reporting adverse event ([2]; single dose 25 mg macitentan): 0
Rhinitis: number of subjects reporting adverse event ([2]; single dose 25 mg macitentan): 0
Vomiting: number of subjects reporting adverse event ([2]; single dose 25 mg macitentan): 0
Abdominal pain: number of subjects reporting adverse event ([2]; single dose 100 mg macitentan): 0
Back pain: number of subjects reporting adverse event ([2]; single dose 100 mg macitentan): 0
Flushing: number of subjects reporting adverse event ([2]; single dose 100 mg macitentan): 0
Headache: number of subjects reporting adverse event ([2]; single dose 100 mg macitentan): 1
Hepatic function abnormal: number of subjects reporting adverse event ([2]; single dose 100 mg macitentan): 0
Leukocytosis: number of subjects reporting adverse event ([2]; single dose 100 mg macitentan): 1
Nasopharyngitis: number of subjects reporting adverse event ([2]; single dose 100 mg macitentan): 0
Nausea: number of subjects reporting adverse event ([2]; single dose 100 mg macitentan): 0
Neck pain: number of subjects reporting adverse event ([2]; single dose 100 mg macitentan): 1
Rhinitis: number of subjects reporting adverse event ([2]; single dose 100 mg macitentan): 0
Vomiting: number of subjects reporting adverse event ([2]; single dose 100 mg macitentan): 0
Abdominal pain: number of subjects reporting adverse event ([2]; single dose 300 mg macitentan): 0
Back pain: number of subjects reporting adverse event ([2]; single dose 300 mg macitentan): 1
Flushing: number of subjects reporting adverse event ([2]; single dose 300 mg macitentan): 0
Headache: number of subjects reporting adverse event ([2]; single dose 300 mg macitentan): 2
Hepatic function abnormal: number of subjects reporting adverse event ([2]; single dose 300 mg macitentan): 0
Leukocytosis: number of subjects reporting adverse event ([2]; single dose 300 mg macitentan): 0
Nasopharyngitis: number of subjects reporting adverse event ([2]; single dose 300 mg macitentan): 0
Nausea: number of subjects reporting adverse event ([2]; single dose 300 mg macitentan): 0
Neck pain: number of subjects reporting adverse event ([2]; single dose 300 mg macitentan): 0
Rhinitis: number of subjects reporting adverse event ([2]; single dose 300 mg macitentan): 0
Vomiting: number of subjects reporting adverse event ([2]; single dose 300 mg macitentan): 0
Abdominal pain: number of subjects reporting adverse event ([2]; single dose 600 mg macitentan): 1
Back pain: number of subjects reporting adverse event ([2]; single dose 600 mg macitentan): 0
Flushing: number of subjects reporting adverse event ([2]; single dose 600 mg macitentan): 1
Headache: number of subjects reporting adverse event ([2]; single dose 600 mg macitentan): 5
Hepatic function abnormal: number of subjects reporting adverse event ([2]; single dose 600 mg macitentan): 1
Leukocytosis: number of subjects reporting adverse event ([2]; single dose 600 mg macitentan): 0
Nasopharyngitis: number of subjects reporting adverse event ([2]; single dose 600 mg macitentan): 0
Nausea: number of subjects reporting adverse event ([2]; single dose 600 mg macitentan): 2
Neck pain: number of subjects reporting adverse event ([2]; single dose 600 mg macitentan): 0
Rhinitis: number of subjects reporting adverse event ([2]; single dose 600 mg macitentan): 2
Vomiting: number of subjects reporting adverse event ([2]; single dose 600 mg macitentan): 2
maximum tolerated dose ([2]; single dose, healthy male subjects): 300 mg
effects on vital signs, ECG and clinical laboratory variables ([2]; single doses 0.2 to 600 mg): no clinically significant drug-related effects
effect on serum total bile salts at the lowest dose ([3]; single dose 0.2 mg macitentan, P < 0.05 compared with placebo): small but statistically significant effect
effect on serum total bile salt concentrations ([3]; single doses of up to 600 mg, 4-h observation period): no dose-dependent effect
detection in urine [4]: no macitentan and ACT-132577 could be detected
predicted accumulation factor upon repeated dosing [5]: 1.7
half-life [6]: 2 h
volume of distribution [6]: 1 L/kg
effect on circulating bile salts [7]: does not increase circulating bile salts
inhibition of human hepatic transporters ([8]; ref Actelion Pharmaceuticals, data on file): did not inhibit
selectivity for ETA receptors over ETB receptors [9]: about 50 fold

Cc1cc2c(cc1CC(=O)c1sccc1S(=O)(=O)Nc1onc(C)c1Cl)OCO2 [sitaxentan, reference compound]
interaction with human hepatic transporters [8]: substrates of and inhibit human hepatic transporters

NS(=O)(=O)Nc1ncnc(OCCOc2ncc(Br)cn2)c1-c1ccc(Br)cc1 [ACT-132577]
detection in urine [4]: no macitentan and ACT-132577 could be detected
predicted accumulation factor upon repeated dosing [5]: 10
half-life [6]: 8.5 h
selectivity for ETA receptors over ETB receptors [9]: ~16 fold
affinity for ETA and ETB receptors compared with macitentan ([9]; preclinical experiments): lower
potency as endothelin receptor antagonist compared with macitentan ([9]; receptor binding and functional assays): less potent
fold less potent than macitentan in blocking ETA receptors [10]: up to 5 fold
fold less potent than macitentan in blocking ETB receptors [11]: up to 5 fold

COc1ccccc1Oc1c(NS(=O)(=O)c2ccc(C(C)(C)C)cc2)nc(-c2ncccn2)nc1OCCO [bosentan, reference compound]
effect on plasma bile salts ([7]; intravenous administration): acute increase in plasma bile salts

COc1cc(OC)nc(O[C@H](C(=O)O)C(OC)(c2ccccc2)c2ccccc2)n1 [darusentan]
oedema or fluid retention, patients affected [12]: 27%
